According to ChEMBL document CHEMBL1177709, “Molecular switch controlling the binding of anionic bile acid conjugates to human apical sodium-dependent bile acid transporter” (J Med Chem, 2010):

Target: T1, Ileal sodium/bile acid cotransporter (Homo sapiens, UniProt Q12908)
T1 sequence (Q12908 whole entry): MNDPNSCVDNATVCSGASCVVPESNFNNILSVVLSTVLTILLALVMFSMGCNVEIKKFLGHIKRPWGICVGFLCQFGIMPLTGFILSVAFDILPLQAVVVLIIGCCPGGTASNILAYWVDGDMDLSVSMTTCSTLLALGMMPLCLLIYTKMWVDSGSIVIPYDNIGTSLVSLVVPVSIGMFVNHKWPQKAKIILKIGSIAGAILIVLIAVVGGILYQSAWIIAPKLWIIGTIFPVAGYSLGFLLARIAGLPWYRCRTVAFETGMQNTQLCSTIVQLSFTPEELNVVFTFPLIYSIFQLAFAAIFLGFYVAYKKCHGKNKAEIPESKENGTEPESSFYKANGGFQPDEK
Assay: Inhibition of human ASBT expressed in MDCK cells assessed as inhibition of [3H]taurocholic acid uptake after 10 mins by liquid scintillation counting
Assay type: cell-based
Summary of the method: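 Stably transfected hASBT-MDCK cells grown in DMEM with 10% FBS, penicillin/streptomycin and 1 mg/mL geneticin, seeded at 1.5 million/well, induced with 10mM sodium butyrate for 12-17 h before study on day 4. Cells washed with chilled sodium-free buffer, lysed in NaOH, neutralized, counted.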

In order of falling Ki:
1. C[C@H](CCC(=O)N[C@@H](CCC(=O)NCc1cccc(C(=O)O)c1)C(=O)O)[C@H]1CC[C@H]2[C@@H]3[C@H](O)C[C@H]4C[C@H](O)CC[C@]4(C)[C@H]3CC[C@]12C  126 µM
2. C[C@H](CCC(=O)N[C@@H](CCC(=O)Nc1ccc(C(=O)O)cc1)C(=O)O)[C@H]1CC[C@H]2[C@@H]3[C@H](O)C[C@H]4C[C@H](O)CC[C@]4(C)[C@H]3CC[C@]12C  108 µM
3. C[C@H](CCC(=O)N[C@@H](CCC(=O)NCc1ccc(C(=O)O)cc1)C(=O)O)[C@H]1CC[C@H]2[C@@H]3[C@H](O)C[C@H]4C[C@H](O)CC[C@]4(C)[C@H]3CC[C@]12C  41 µM
4. C[C@H](CCC(=O)N[C@@H](CCC(=O)Nc1ccccc1C(=O)O)C(=O)O)[C@H]1CC[C@H]2[C@@H]3[C@H](O)C[C@H]4C[C@H](O)CC[C@]4(C)[C@H]3CC[C@]12C  40.4 µM
5. C[C@H](CCC(=O)N[C@@H](CCC(=O)Nc1cccc(C(=O)O)c1)C(=O)O)[C@H]1CC[C@H]2[C@@H]3[C@H](O)C[C@H]4C[C@H](O)CC[C@]4(C)[C@H]3CC[C@]12C  35.9 µM
6. C[C@H](CCC(=O)N[C@@H](CCC(=O)Nc1cccc(N)c1)C(=O)O)[C@H]1CC[C@H]2[C@@H]3[C@H](O)C[C@H]4C[C@H](O)CC[C@]4(C)[C@H]3CC[C@]12C  16.3 µM
7. C[C@H](CCC(=O)N[C@@H](CCC(=O)Nc1ccc(N)cc1)C(=O)O)[C@H]1CC[C@H]2[C@@H]3[C@H](O)C[C@H]4C[C@H](O)CC[C@]4(C)[C@H]3CC[C@]12C  15.9 µM
8. Cc1cccc(C)c1NC(=O)CC[C@H](NC(=O)CC[C@@H](C)[C@H]1CC[C@H]2[C@@H]3[C@H](O)C[C@H]4C[C@H](O)CC[C@]4(C)[C@H]3CC[C@]12C)C(=O)O  8.07 µM
9. COC(=O)c1cccc(NC(=O)CC[C@H](NC(=O)CC[C@@H](C)[C@H]2CC[C@H]3[C@@H]4[C@H](O)C[C@H]5C[C@H](O)CC[C@]5(C)[C@H]4CC[C@]23C)C(=O)O)c1  7.65 µM
10. CC(CCC(=O)NC(CCC(=O)Nc1cccc(NC(=O)OC(C)(C)C)c1)C(=O)O)C1CCC2C3C(O)CC4CC(O)CCC4(C)C3CCC12C (centres undefined)  6.53 µM
11. COc1ccc(NC(=O)CC[C@H](NC(=O)CC[C@@H](C)[C@H]2CC[C@H]3[C@@H]4[C@H](O)C[C@H]5C[C@H](O)CC[C@]5(C)[C@H]4CC[C@]23C)C(=O)O)cc1  6.09 µM
12. CC(CCC(=O)NC(CCC(=O)Nc1ccc(NC(=O)OC(C)(C)C)cc1)C(=O)O)C1CCC2C3C(O)CC4CC(O)CCC4(C)C3CCC12C (centres undefined)  5.26 µM
13. COc1cc(NC(=O)CC[C@H](NC(=O)CC[C@@H](C)[C@H]2CC[C@H]3[C@@H]4[C@H](O)C[C@H]5C[C@H](O)CC[C@]5(C)[C@H]4CC[C@]23C)C(=O)O)cc(OC)c1  5.19 µM
14. CCOC(=O)c1ccc(NC(=O)CCC(NC(=O)CCC(C)C2CCC3C4C(O)CC5CC(O)CCC5(C)C4CCC23C)C(=O)O)cc1 (centres undefined)  5.16 µM
15. Cc1cccc(NC(=O)CC[C@H](NC(=O)CC[C@@H](C)[C@H]2CC[C@H]3[C@@H]4[C@H](O)C[C@H]5C[C@H](O)CC[C@]5(C)[C@H]4CC[C@]23C)C(=O)O)c1C  4.3 µM
16. COc1cccc(NC(=O)CC[C@H](NC(=O)CC[C@@H](C)[C@H]2CC[C@H]3[C@@H]4[C@H](O)C[C@H]5C[C@H](O)CC[C@]5(C)[C@H]4CC[C@]23C)C(=O)O)c1  4.22 µM
17. COC(=O)c1ccc(NC(=O)CC[C@H](NC(=O)CC[C@@H](C)[C@H]2CC[C@H]3[C@@H]4[C@H](O)C[C@H]5C[C@H](O)CC[C@]5(C)[C@H]4CC[C@]23C)C(=O)O)cc1  4.03 µM
18. C[C@H](CCC(=O)N[C@@H](CCC(=O)Nc1ccccc1C(C)(C)C)C(=O)O)[C@H]1CC[C@H]2[C@@H]3[C@H](O)C[C@H]4C[C@H](O)CC[C@]4(C)[C@H]3CC[C@]12C  3.93 µM
19. COc1ccccc1NC(=O)CC[C@H](NC(=O)CC[C@@H](C)[C@H]1CC[C@H]2[C@@H]3[C@H](O)C[C@H]4C[C@H](O)CC[C@]4(C)[C@H]3CC[C@]12C)C(=O)O  3.89 µM
20. Cc1ccc(NC(=O)CC[C@H](NC(=O)CC[C@@H](C)[C@H]2CC[C@H]3[C@@H]4[C@H](O)C[C@H]5C[C@H](O)CC[C@]5(C)[C@H]4CC[C@]23C)C(=O)O)cc1  3.2 µM
21. C[C@H](CCC(=O)N[C@@H](CCC(=O)Nc1ccc(F)cc1F)C(=O)O)[C@H]1CC[C@H]2[C@@H]3[C@H](O)C[C@H]4C[C@H](O)CC[C@]4(C)[C@H]3CC[C@]12C  3.16 µM
22. C[C@H](CCC(=O)N[C@@H](CCC(=O)Nc1ccc(F)cc1)C(=O)O)[C@H]1CC[C@H]2[C@@H]3[C@H](O)C[C@H]4C[C@H](O)CC[C@]4(C)[C@H]3CC[C@]12C  3.02 µM
23. C[C@H](CCC(=O)N[C@@H](CCC(=O)Nc1ccccc1N)C(=O)O)[C@H]1CC[C@H]2[C@@H]3[C@H](O)C[C@H]4C[C@H](O)CC[C@]4(C)[C@H]3CC[C@]12C  2.64 µM
24. Cc1ccccc1NC(=O)CC[C@H](NC(=O)CC[C@@H](C)[C@H]1CC[C@H]2[C@@H]3[C@H](O)C[C@H]4C[C@H](O)CC[C@]4(C)[C@H]3CC[C@]12C)C(=O)O  2.63 µM
25. C[C@H](CCC(=O)N[C@@H](CCC(=O)Nc1ccccc1F)C(=O)O)[C@H]1CC[C@H]2[C@@H]3[C@H](O)C[C@H]4C[C@H](O)CC[C@]4(C)[C@H]3CC[C@]12C  2.31 µM
26. COC(=O)c1ccccc1NC(=O)CC[C@H](NC(=O)CC[C@@H](C)[C@H]1CC[C@H]2[C@@H]3[C@H](O)C[C@H]4C[C@H](O)CC[C@]4(C)[C@H]3CC[C@]12C)C(=O)O  2.3 µM
27. C[C@H](CCC(=O)N[C@@H](CCC(=O)Nc1cccc(C(=O)O)c1)C(=O)OOCc1ccccc1)[C@H]1CC[C@H]2[C@@H]3[C@H](O)C[C@H]4C[C@H](O)CC[C@]4(C)[C@H]3CC[C@]12C  2.24 µM
28. C[C@H](CCC(=O)N[C@@H](CCC(=O)Nc1ccc(C(F)(F)F)cc1)C(=O)O)[C@H]1CC[C@H]2[C@@H]3[C@H](O)C[C@H]4C[C@H](O)CC[C@]4(C)[C@H]3CC[C@]12C  2.02 µM
29. C[C@H](CCC(=O)N[C@@H](CCC(=O)Nc1ccc(Cl)cc1)C(=O)O)[C@H]1CC[C@H]2[C@@H]3[C@H](O)C[C@H]4C[C@H](O)CC[C@]4(C)[C@H]3CC[C@]12C  1.91 µM
30. C[C@H](CCC(=O)N[C@@H](CCC(=O)Nc1cccc(F)c1)C(=O)O)[C@H]1CC[C@H]2[C@@H]3[C@H](O)C[C@H]4C[C@H](O)CC[C@]4(C)[C@H]3CC[C@]12C  1.25 µM
31. CCOC(=O)c1ccccc1NC(=O)CCC(NC(=O)CCC(C)C1CCC2C3C(O)CC4CC(O)CCC4(C)C3CCC12C)C(=O)O (centres undefined)  1.15 µM
32. Cc1cccc(NC(=O)CC[C@H](NC(=O)CC[C@@H](C)[C@H]2CC[C@H]3[C@@H]4[C@H](O)C[C@H]5C[C@H](O)CC[C@]5(C)[C@H]4CC[C@]23C)C(=O)O)c1  0.889 µM
33. C[C@H](CCC(=O)N[C@@H](CCC(=O)Nc1cccc(C(C)(C)C)c1)C(=O)O)[C@H]1CC[C@H]2[C@@H]3[C@H](O)C[C@H]4C[C@H](O)CC[C@]4(C)[C@H]3CC[C@]12C  0.587 µM
34. C[C@H](CCC(=O)N[C@@H](CCC(=O)Nc1ccc(C(C)(C)C)cc1)C(=O)O)[C@H]1CC[C@H]2[C@@H]3[C@H](O)C[C@H]4C[C@H](O)CC[C@]4(C)[C@H]3CC[C@]12C  0.275 µM
